{
  "source": "paper PMC6682096",
  "about": "(ACS Omega, 2019)",
  "key": {"[1]": {"tested_on": "insulin-resistant HepG2 cells", "experiment": "2-NBDG glucose uptake assay", "type": "cell-based, human", "conditions": "for relative glucose uptake percentage: insulin-stimulated 2-NBDG uptake", "in_short": "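Insulin-resistant HepG2 cells (grown in 10% FBS MEM; resistance induced by a previously reported method) treated with test compound at 12.5, 25 and 50 μM and stimulated with 10–6 M insulin. Uptake of the fluorescent glucose analogue 2-NBDG read fluorimetrically on a plate reader. Rosiglitazone (10 μM) served as reference. Triplicate experiments, mean ± standard deviation.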"}, "[2]": {"biological_target": "T1, PTP1B (Homo sapiens, UniProt P18031)", "T1 sequence (P18031 1-435)": "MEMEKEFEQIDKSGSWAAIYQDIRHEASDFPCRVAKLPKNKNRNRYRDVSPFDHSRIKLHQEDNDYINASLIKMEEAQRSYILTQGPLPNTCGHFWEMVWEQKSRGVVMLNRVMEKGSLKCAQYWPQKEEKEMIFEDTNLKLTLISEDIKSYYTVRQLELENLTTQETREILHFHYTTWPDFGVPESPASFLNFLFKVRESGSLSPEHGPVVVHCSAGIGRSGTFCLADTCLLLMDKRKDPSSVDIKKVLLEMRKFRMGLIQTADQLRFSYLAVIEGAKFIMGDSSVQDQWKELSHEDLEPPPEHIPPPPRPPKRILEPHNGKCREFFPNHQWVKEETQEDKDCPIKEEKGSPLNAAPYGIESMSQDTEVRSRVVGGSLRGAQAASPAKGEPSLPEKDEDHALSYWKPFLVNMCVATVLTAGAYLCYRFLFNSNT", "experiment": "PTP1B inhibition assay using pNPP", "type": "biochemical"}, "[3]": {"tested_on": "PTP1B expression in insulin-resistant HepG2 cells", "experiment": "Western blot of PTP1B expression level", "type": "cell-based, human", "conditions": "24 h treatment"}, "[4]": {"tested_on": "HepG2 cells", "experiment": "Cytotoxicity, cell viability by MTT assay", "type": "cell-based, human", "conditions": "up to 100 μM", "in_short": "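HepG2 cells were subcultured in MEM with 10% FBS, refreshing the medium every 48 h until confluent. They were then seeded in 96-well plates, and viability after test-compound exposure was assessed by MTT assay.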"}, "[5]": {"biological_target": "T1, PTP1B", "experiment": "Enzyme kinetics of PTP1B inhibition", "type": "biochemical", "conditions": "for Ki: secondary plots", "in_short": "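Human recombinant PTP1B (0.5 unit) in pH 6.0 buffer (50 mM citrate, 0.1 M NaCl, 1 mM EDTA, 1 mM DTT) was preincubated with or without test compound for 10 min at 37 °C. pNPP substrate was then added at three concentrations and incubated for 20 min at 37 °C. NaOH stopped the reaction, and p-nitrophenol was read at 405 nm. Km and Vmax came from Lineweaver–Burk plots, with Dixon plots also used. Ki, Kic and Kiu came from secondary plots.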"}, "[6]": {"tested_on": "PEPCK and G6Pase expression in insulin-resistant HepG2 cells", "experiment": "Western blot of PEPCK and G6Pase expression levels", "type": "cell-based, human"}, "[7]": {"biological_target": "T2, hMAO-A (Homo sapiens, UniProt P21397)", "T2 sequence (P21397 1-527)": "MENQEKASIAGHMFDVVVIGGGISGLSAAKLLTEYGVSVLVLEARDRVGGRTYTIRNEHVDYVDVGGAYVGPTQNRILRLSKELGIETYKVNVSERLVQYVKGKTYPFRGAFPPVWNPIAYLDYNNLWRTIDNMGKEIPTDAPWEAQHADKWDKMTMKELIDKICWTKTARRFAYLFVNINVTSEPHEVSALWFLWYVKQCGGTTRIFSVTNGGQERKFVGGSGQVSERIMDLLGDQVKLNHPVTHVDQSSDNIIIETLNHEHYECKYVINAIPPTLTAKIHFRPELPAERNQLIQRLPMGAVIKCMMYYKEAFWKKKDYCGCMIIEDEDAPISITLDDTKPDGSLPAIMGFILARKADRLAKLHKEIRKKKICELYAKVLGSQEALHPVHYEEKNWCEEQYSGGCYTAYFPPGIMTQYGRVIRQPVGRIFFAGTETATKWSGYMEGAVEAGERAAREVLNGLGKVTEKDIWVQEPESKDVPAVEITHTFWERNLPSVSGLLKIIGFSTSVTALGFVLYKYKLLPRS", "experiment": "Enzyme kinetics of hMAO-A inhibition", "type": "biochemical", "conditions": "Lineweaver–Burk plot", "in_short": "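hMAO-A activity measured by chemiluminescent MAO-Glo assay, with MAO substrate at three concentrations, with or without test compound. Lineweaver–Burk plots (with Dixon plots) gave Km, Vmax and inhibition mode. Ki, Kic and Kiu came from secondary plots.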"}, "[8]": {"tested_on": "IRS-1/PI3K/Akt signaling pathway in insulin-resistant HepG2 cells", "experiment": "Western blot of IRS-1/PI3K/Akt signaling pathway", "type": "cell-based, human"}, "[9]": {"biological_target": "T3, human monoamine oxidase A (hMAO-A) (Homo sapiens, UniProt P21397)", "T3 sequence (P21397 1-527)": "T2 sequence (P21397 1-527)", "experiment": "hMAO-A inhibition chemiluminescent assay", "type": "biochemical"}},
  "note": "“Also recorded” adds a separate entry of the source.",
  "data": [
    {"smiles": "CN(CCOc1ccc(CC2SC(=O)NC2=O)cc1)c1ccccn1", "note": "(stereo not drawn) [Rosiglitazone, reference compound]", "values": [
      {"measurement": "insulin-stimulated glucose uptake", "setting": "[1]; 10 μM, 2-NBDG", "result": 118.52, "unit": "%"}
    ]},
    {"smiles": "COc1cc(O)c2c(O)c3c(=O)cc(C)oc3cc2c1", "note": "[rubrofusarin]", "values": [
      {"measurement": "IC50", "setting": "[2]", "result": "17 ± 0.49", "unit": "µM"},
      {"measurement": "PTP1B expression", "setting": "[3]", "result": "inhibited PTP1B expression in a dose-dependent manner; also recorded: at 50 μM concentration significantly reduced the expression"},
      {"measurement": "cytotoxicity (cell viability)", "setting": "[4]", "result": "showed toxicity at 100 μM; also recorded: nontoxic up to a 50 μM concentration"},
      {"measurement": "PTP1B inhibition type", "setting": "[5]; Lineweaver–Burk plot", "result": "mixed-competitive"},
      {"measurement": "Ki", "setting": "[5]; PTP1B inhibition Ki value (Kic), binding constant of the inhibitor with the free enzyme", "result": 6.99, "unit": "µM"},
      {"measurement": "Ki", "setting": "[5]; PTP1B inhibition Ki value (Kiu), binding constant of the inhibitor with the enzyme–substrate complex", "result": 18.3, "unit": "µM"},
      {"measurement": "expressions of PEPCK and G6Pase", "setting": "[6]", "result": "downregulate the expressions of PEPCK and G6Pase"},
      {"measurement": "hMAO-A inhibition type", "setting": "[7]", "result": "mixed-competitive"},
      {"measurement": "relative glucose uptake percentage", "setting": "[1]; 12.5 μM", "result": 68.54, "unit": "%"},
      {"measurement": "relative glucose uptake percentage", "setting": "[1]; 25 μM", "result": 81.27, "unit": "%"},
      {"measurement": "relative glucose uptake percentage", "setting": "[1]; 50 μM", "result": 98.47, "unit": "%"},
      {"measurement": "expression of total IRS-1 and p-IRS-1 (Tyr 895)", "setting": "[8]", "result": "dose-dependently increased the expression of total IRS-1 and p-IRS-1 (Tyr 895)"},
      {"measurement": "relative abundances of p-PI3K and p-Akt", "setting": "[8]", "result": "in a dose-dependent manner increased the relative abundances of p-PI3K and p-Akt"},
      {"measurement": "IC50", "setting": "[9]", "result": "5.9 ± 0.99", "unit": "µM"}
    ]}
  ]
}
